From ChEMBL document CHEMBL4118104, “Design, Synthesis, and Evaluation of Orally Bioavailable Quinoline-Indole Derivatives as Innovative Multitarget-Directed Ligands: Promotion of Cell Proliferation in the Adult Murine Hippocampus for the Treatment of Alzheimer's Disease” (J Med Chem, 2018)
Active and inactive are the calls of the source. The rule behind the calls is not given here.

How the values were obtained:
[1] = Permeability of compound at 100 ug/ml after 10 hrs by PAMPA assay; format: ADME; details: read-out: permeability
PC-12 [2] = experiment: Cytotoxicity against rat undifferentiated PC12 cells at 0.5 to 50 uM after 72 hrs by MTT assay; format: cell-based; details: pc-12, 72 h
PC-12 [3] = experiment: Induction of rat PC12 cell proliferation at 0.5 to 50 uM after 72 hrs by microscopic analysis; format: functional, cell-based
In short: (§1)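 Undifferentiated PC12 cells cultured 72 h with compound at 0.5–50 µM (images at 10 µM) or with NGF 50 ng/ml, then examined under a digital microscope.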

PC-12 [4] = experiment: Induction of rat PC12 cell proliferation at 10 uM after 72 hrs by microscopic analysis; format: functional, cell-based; in short: as §1
SH-SY5Y = experiment: Neuroprotective activity against t-BuOOH-induced oxidative stress in human SH-SY5Y cells assessed as inhibition ROS accumulation pre-incubated for 24 hrs before t-BuOOH challnge for 30 mins by DCFH-DA probe based fluorescence assay; format: functional, cell-based
In short: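 SH-SY5Y cells; test agents at 1–0.01 µM, oxidative stress induced by tert-butyl hydroperoxide; intracellular ROS read by DCFH-DA fluorescence; at least three independent experiments in sextuplicate; EC50 derived.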

[5] = Metabolic stability in Sprague-Dawley rat liver microsomes assessed as metabolic rate constant at 100 uM up to 180 mins by HPLC-UV analysis; details: 3 h
[6] = Half life in Sprague-Dawley rat liver microsomes at 100 uM up to 180 mins by HPLC-UV analysis
Mus musculus [7] = experiment: Induction of cell proliferation in C57BL/6 mouse hippocampal neurons in CA1 region assessed as BrdU-incorporation at 30 mg/kg, po administered via gavage for 7 days by immunohistochemical analysis (reference value: 2.3%); format: functional
In short: (§2)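 C57BL/6 mice, 12 weeks old, n = 6, individually housed beforehand without wheels. Compound gavaged 30 mg/kg/day for 7 days with daily IP BrdU 50 mg/kg; BrdU+ cells counted by immunohistochemistry per hippocampal volume; two-way ANOVA.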

Mus musculus [8] = experiment: Toxicity in C57BL/6 mouse assessed as macroscopic abnormalities of liver at 677 to 2000 mg/kg, ig after 14 consecutive days; format: organism-based; details: in vivo, po
Mus musculus [9] = experiment: Toxicity in C57BL/6 mouse assessed as effect on water intake at 677 to 2000 mg/kg, ig measured continuously during first 4 hrs, intermittently for following 24 hrs and occasionally thereafter for 14 consecutive days; format: organism-based; details: in vivo, po
Mus musculus [10] = experiment: Toxicity in C57BL/6 mouse assessed as abnormal behavior at 677 to 2000 mg/kg, ig measured continuously during first 4 hrs, intermittently for following 24 hrs and occasionally thereafter for 14 consecutive days; format: organism-based; details: in vivo, po
In short: (§3)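 Adult C57BL/6 mice, 12 weeks old, given single intragastric doses of 0, 677, 1333 or 2000 mg/kg (n = 6 per dose, 3 male and 3 female). Abnormal behaviour and deaths observed continuously for the first 4 h, intermittently over the next 24 h, then occasionally for 14 days to catch delayed effects.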

Mus musculus [11] = experiment: Toxicity in C57BL/6 mouse assessed as macroscopic abnormalities of heart at 677 to 2000 mg/kg, ig after 14 consecutive days; format: organism-based; details: in vivo, po
Mus musculus [12] = experiment: Toxicity in C57BL/6 mouse assessed as macroscopic abnormalities of stomach at 677 to 2000 mg/kg, ig after 14 consecutive days; format: organism-based; details: in vivo, po
Mus musculus [13] = experiment: Toxicity in C57BL/6 mouse assessed as histological abnormalities of lung at 2000 mg/kg, ig after 14 consecutive days by hematoxylin/eosin dye-based microscopic analysis; format: organism-based; details: in vivo, po, 336 h
In short: (§4)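 Adult C57BL/6 mice, 12 weeks old, single intragastric doses of 0, 677, 1333 or 2000 mg/kg (n = 6 per dose, 3 male/3 female); behaviour and mortality observed over 14 days; liver, heart, lung and brain examined by HE staining at 2000 mg/kg.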

Mus musculus [14] = experiment: Toxicity in C57BL/6 mouse assessed as effect on food intake at 677 to 2000 mg/kg, ig measured continuously during first 4 hrs, intermittently for following 24 hrs and occasionally thereafter for 14 consecutive days; format: organism-based; details: in vivo, po
Mus musculus [15] = experiment: Toxicity in C57BL/6 mouse assessed as effect on body weight at 677 to 2000 mg/kg, ig measured continuously during first 4 hrs, intermittently for following 24 hrs and occasionally thereafter for 14 consecutive days; format: organism-based; details: in vivo, po
Mus musculus [16] = experiment: Toxicity in C57BL/6 mouse assessed as mortality at 677 to 2000 mg/kg, ig measured continuously during first 4 hrs, intermittently for following 24 hrs and occasionally thereafter for 14 consecutive days; format: organism-based; details: in vivo, po; in short: as §3
Mus musculus [17] = experiment: Toxicity in C57BL/6 mouse assessed as histological abnormalities of heart at 2000 mg/kg, ig after 14 consecutive days by hematoxylin/eosin dye-based microscopic analysis; format: organism-based; details: in vivo, po; in short: as §4
Mus musculus [18] = experiment: Induction of cell proliferation in C57BL/6 mouse hippocampal neurons in CA3 region assessed as BrdU-incorporation at 30 mg/kg, po administered via gavage for 7 days by immunohistochemical analysis (reference value: 1.5%); format: functional; in short: as §2
Mus musculus [19] = experiment: Toxicity in C57BL/6 mouse assessed as histological abnormalities of liver at 2000 mg/kg, ig after 14 consecutive days by hematoxylin/eosin dye-based microscopic analysis; format: organism-based; details: in vivo, po, 336 h; in short: as §4
Mus musculus [20] = experiment: Induction of cell proliferation in C57BL/6 mouse hippocampal neurons in CA2 region assessed as BrdU-incorporation at 0.5 uL/hr, icv for 7 days by immunohistochemical analysis (reference value: 2.4%); format: functional
Mus musculus [21] = experiment: Toxicity in C57BL/6 mouse assessed as macroscopic abnormalities of intestine at 677 to 2000 mg/kg, ig after 14 consecutive days; format: organism-based; details: in vivo, po
Mus musculus [22] = experiment: Induction of cell proliferation in C57BL/6 mouse hippocampal neurons in DG region assessed as BrdU-incorporation at 30 mg/kg, po administered via gavage for 7 days by immunohistochemical analysis (reference value: 2.2%); format: functional; in short: as §2
Mus musculus [23] = experiment: Toxicity in C57BL/6 mouse assessed as macroscopic abnormalities of lung at 677 to 2000 mg/kg, ig after 14 consecutive days; format: organism-based; details: in vivo, po, 336 h
Mus musculus [24] = experiment: Toxicity in C57BL/6 mouse assessed as macroscopic abnormalities of spleen at 677 to 2000 mg/kg, ig after 14 consecutive days; format: organism-based; details: in vivo, po
Mus musculus [25] = experiment: Induction of cell proliferation in C57BL/6 mouse hippocampal neurons in CA3 region assessed as BrdU-incorporation at 0.5 uL/hr, icv for 7 days by immunohistochemical analysis (reference value: 1.4%); format: functional
Mus musculus [26] = experiment: Induction of cell proliferation in C57BL/6 mouse hippocampal neurons in DG region assessed as BrdU-incorporation at 0.5 uL/hr, icv for 7 days by immunohistochemical analysis (reference value: 7.8%); format: functional
Mus musculus [27] = experiment: Toxicity in C57BL/6 mouse assessed as histological abnormalities of brain at 2000 mg/kg, ig after 14 consecutive days by hematoxylin/eosin dye-based microscopic analysis; format: organism-based; details: in vivo, po, 336 h; in short: as §4
Mus musculus [28] = experiment: Induction of cell proliferation in C57BL/6 mouse hippocampal neurons in CA2 region assessed as BrdU-incorporation at 30 mg/kg, po administered via gavage for 7 days by immunohistochemical analysis (reference value: 2.4%); format: functional; in short: as §2
Mus musculus [29] = experiment: Induction of cell proliferation in C57BL/6 mouse hippocampal neurons in CA1 region assessed as BrdU-incorporation at 0.5 uL/hr, icv for 7 days by immunohistochemical analysis (reference value: 3.2%); format: functional
Mus musculus [30] = experiment: Toxicity in C57BL/6 mouse assessed as macroscopic abnormalities of kidney at 677 to 2000 mg/kg, ig after 14 consecutive days; format: organism-based; details: in vivo, po

With `COc1cc2[nH]c(-c3ccc4cccc(O)c4n3)cc2cc1O` the Papp at 10 h, 100 ug/ml [1] was 12.1 ×10⁻⁶ cm/s.
For `Oc1ccc2[nH]c(-c3ccc(O)c4ncccc34)cc2c1`, the Activity (PC-12 [2]) was “Toxic” and the Papp at 10 h, 100 ug/ml [1] was 9.1 ×10⁻⁶ cm/s.
With `Oc1cccc2ccc(-c3cc4ccc5c(c4[nH]3)OCO5)nc12` [listing 1 of 2 here] the Activity (PC-12 [3]) was “Active” and the Activity (PC-12 [4]) was “Active”.
For `Oc1c(Cl)cc(Cl)c2ccc(-c3cc4cc5c(cc4[nH]3)OCO5)nc12`, the Activity (PC-12 [2]) was “Non-Toxic”, the EC50 (SH-SY5Y) was 330 nM and the Papp at 10 h, 100 ug/ml [1] was 4.9 ×10⁻⁶ cm/s.
For `Oc1cccc2ccc(-c3cc4ccc5c(c4[nH]3)OCO5)nc12` [listing 2 of 2 here], the Activity (PC-12 [2]) was “Non-Toxic”, the EC50 (SH-SY5Y) was 260 nM and the Papp at 10 h, 100 ug/ml [1] was 5.9 ×10⁻⁶ cm/s.
With `COc1cc2cc(-c3ccc4c(Cl)cc(Cl)c(O)c4n3)[nH]c2cc1OC` the Activity (PC-12 [2]) was “Toxic” and the Papp at 10 h, 100 ug/ml [1] was 3.9 ×10⁻⁶ cm/s.
With `Oc1c(Cl)cc(Cl)c2ccc(-c3cc4cc(F)ccc4[nH]3)nc12` the Activity (PC-12 [3]) was “inactive” and the Papp at 10 h, 100 ug/ml [1] was 5.3 ×10⁻⁶ cm/s.
For `COc1cc2[nH]c(-c3ccc4c(Cl)cc(Cl)c(O)c4n3)cc2cc1O`, the Activity (PC-12 [3]) was “inactive” and the Papp at 10 h, 100 ug/ml [1] was 8.4 ×10⁻⁶ cm/s.
In the case of `Oc1c(Cl)cc(Cl)c2ccc(-c3cc4cc(Cl)ccc4[nH]3)nc12`, the Activity (PC-12 [2]) is reported as “Non-Toxic”, the EC50 (SH-SY5Y) is reported as 820 nM and the Papp at 10 h, 100 ug/ml [1] is reported as 5.6 ×10⁻⁶ cm/s.
For `COc1cc2c(cc1OC)C(=O)C(CC1CCN(Cc3ccccc3)CC1)C2` (centres undefined) [DONEPEZIL], the K [5] was 0.00889 min⁻¹ and the half-life at 3 h, 100 µM ([6]; microsomes) was 1.3 h.
For `Cl.Oc1c(Cl)cc(Cl)c2ccc(-c3cc4cc(Cl)ccc4[nH]3)nc12`, the K [5] was 0.00354 min⁻¹, the Activity (Mus musculus [7]) was 4.8% and the Activity (Mus musculus [8]) was “Non-Toxic”. The Activity (Mus musculus [9]) was “Non-Toxic”, the Activity (Mus musculus [10]) was “Non-Toxic” and the Activity (Mus musculus [11]) was “Non-Toxic”. For the same molecule, the Activity (Mus musculus [12]) was “Non-Toxic”, the half-life at 3 h, 100 µM ([6]; liver microsomes) was 3.26 h and the Activity (Mus musculus [13]) was “Non-Toxic”. The Activity (Mus musculus [14]) was “Non-Toxic”, the Activity (Mus musculus [15]) was “Non-Toxic” and the Activity (Mus musculus [16]) was “Non-Toxic”. The Activity (Mus musculus [17]) was “Non-Toxic”, the Activity (Mus musculus [18]) was 4.7% and the Activity (Mus musculus [19]) was “Non-Toxic”. For the same molecule, the Activity (Mus musculus [20]) was 18.1%, the Activity (Mus musculus [21]) was “Non-Toxic” and the Activity (Mus musculus [22]) was 4.4%. For the same molecule, the Activity (Mus musculus [23]) was “Non-Toxic”, the Activity (Mus musculus [24]) was “Non-Toxic” and the Activity (Mus musculus [25]) was 20.3%. The Activity (Mus musculus [26]) was 28.5%, the Activity (Mus musculus [27]) was “Non-Toxic” and the Activity (Mus musculus [28]) was 5.1%. For the same molecule, the Activity (Mus musculus [29]) was 15.3% and the Activity (Mus musculus [30]) was “Non-Toxic”.
With `Oc1cccc2ccc(-c3cc4ccccc4[nH]3)nc12` the Papp at 10 h, 100 ug/ml [1] was 8 ×10⁻⁶ cm/s.
